TRPC4 block: blocks the mouse TRPC4 cation channel; 300,000 compounds, 0.39% hits; Q9QUQ5; AID 2247; B-score at 10 µM; HEK293 TRPC4beta/mu-opioid, DAMGO-evoked Fluo4 calcium flux; hits give low values;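 active means B-score over 3 SD under the library average, no early fluorescence shift, positive overall ratio signal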
Target sequence (Q9QUQ5 whole entry, looked up): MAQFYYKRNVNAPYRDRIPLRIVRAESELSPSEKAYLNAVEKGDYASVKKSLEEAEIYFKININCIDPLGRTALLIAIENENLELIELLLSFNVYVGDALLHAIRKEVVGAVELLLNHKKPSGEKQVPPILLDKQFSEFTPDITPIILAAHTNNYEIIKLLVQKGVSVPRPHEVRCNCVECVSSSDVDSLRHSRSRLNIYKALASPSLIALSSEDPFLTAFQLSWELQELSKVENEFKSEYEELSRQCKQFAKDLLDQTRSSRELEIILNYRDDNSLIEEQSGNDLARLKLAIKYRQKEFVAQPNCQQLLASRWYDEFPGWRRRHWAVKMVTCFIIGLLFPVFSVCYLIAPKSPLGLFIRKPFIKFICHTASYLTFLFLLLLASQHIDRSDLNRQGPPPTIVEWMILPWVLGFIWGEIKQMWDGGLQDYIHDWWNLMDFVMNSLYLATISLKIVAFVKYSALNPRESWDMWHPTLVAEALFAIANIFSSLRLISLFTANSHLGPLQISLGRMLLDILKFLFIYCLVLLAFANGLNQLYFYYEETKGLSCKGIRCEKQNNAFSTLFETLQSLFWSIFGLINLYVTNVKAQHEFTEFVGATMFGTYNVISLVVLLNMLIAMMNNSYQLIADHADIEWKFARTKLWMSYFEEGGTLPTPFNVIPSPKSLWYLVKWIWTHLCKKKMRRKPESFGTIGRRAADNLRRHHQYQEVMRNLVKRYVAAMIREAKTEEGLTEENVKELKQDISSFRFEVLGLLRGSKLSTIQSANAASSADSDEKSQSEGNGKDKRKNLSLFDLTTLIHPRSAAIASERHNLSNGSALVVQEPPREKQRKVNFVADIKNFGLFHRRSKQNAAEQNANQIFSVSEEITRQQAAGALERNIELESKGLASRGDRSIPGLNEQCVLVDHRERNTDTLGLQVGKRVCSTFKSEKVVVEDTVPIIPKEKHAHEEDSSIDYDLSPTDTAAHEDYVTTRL
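System: stable TRPC4beta/mu-opioid receptor HEK293 cells; Dosing: single-point compound dosing; Measured by: Fluo4 Ca2+ flux fluorescence; Read-out basis: per-well B score of integrated baseline-normalized Fluo4 ratio.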
TRPC4 potent: TRPC4 (mouse) allosteric potentiation | AID 2227 | 310,000 compounds, 0.42% hits | B-score at 10 µM | HEK293 TRPC4beta/mu-opioid, DAMGO EC20, Fluo-4 Ca2+ flux; hits give high values;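 active means B-score of calcium response area above 5 SD of library B-scores, with initial fluorescence ratio within 5 SD of library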;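 further: B-score of integrated fluorescence ratio over time as area under calcium response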
TRPC6 inhibitor: blocks the mouse TRPC6 cation channel | HEK293-TRPC6, membrane potential dye, ACh-evoked depolarization; hits give low values | AID 2553 | Q61143 | B-score at 10 µM | 310,000 compounds, 1.1% hits;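 active means B-score under library mean minus 3 SD, initial fluorescence not abnormally high, positive integrated signal ratio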;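 further: B-score derived from integrated fluorescence ratio over the kinetic read; more negative B-score means stronger inhibition of depolarization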
TRPC6 activator: mouse TRPC6 channel activation; Q61143; HEK293-TRPC6 membrane potential dye fluorescence; hits give high values; B-score at 10 µM; 310,000 compounds, 0.13% hits; AID 2550;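 active means B-score of the integrated fluorescence ratio above library mean plus 3 SD, and starting fluorescence ratio within library mean plus 5 SD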;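 further: higher score means more depolarization so channel activation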
TRPC4 act: opens the mouse TRPC4 cation channel; Q9QUQ5; HEK293 TRPC4beta/mu-opioid, Fluo4 calcium fluorescence; hits give high values; B-score at 10 µM; 310,000 compounds, 0.49% hits; AID 2237;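 active means B-score above 5 SD of library B-scores, and initial fluorescence ratio not above library mean plus 5 SD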;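 further: positive B-score marks a calcium rise read as TRPC4 activation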
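Assay system: HEK293 stable line with TRPC4beta plus mu-opioid receptor; schedule: 45 min room-temperature Fluo4 loading, 110 s read; technique: kinetic Fluo4 calcium fluorescence; evaluation: integrated baseline-normalised fluorescence ratio, converted to per-well B score; controls: buffer (low) and maximal DAMGO (high)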
TRPC4 sel inh 2: mouse TRPC4 off-target activity of TRPC6 inhibitors, second screen; shares compounds with TRPC6 inhibitor; HEK293 TRPC4/MOR, membrane potential dye fluorescence; channel activated by saturating DAMGO dose; inhibition, % at 10 µM; 920 compounds, 42% hits;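 active means compounds whose fluorescence signal differed from control wells by over 3 SD, either direction, in both duplicate plates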
TRPC4 spec: mouse TRPC4 off-target activity of TRPC6 inhibitors | shares compounds with TRPC6 inhibitor | HEK293 TRPC4/mu-opioid, membrane potential fluorescence | activity change, negative = inhibition, % at 10 µM | 920 compounds, 61% hits;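 active means rise or fall in signal beyond 3 SD of buffer-only wells in both replicate plates, either sign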;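 further: integrated kinetic ratio of fluorescence range over baseline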
HEK293 MPD ctr 2-1: second counter-screen for TRPC6 inhibitors: parental HEK293 cells; shares compounds with TRPC6 inhibitor; parental HEK293 membrane potential dye fluorescence; maximal acetylcholine challenge after compound addition; signal change vs control, % at 10 µM; 920 compounds, 31% hits;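 active means membrane potential signal moving either way by over 3 SD of the maximum-effect control, in both duplicate plates, meaning non-specific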
HEK293 MPD ctr-1: parental HEK293 nonspecific activity of TRPC6 inhibitors; shares compounds with TRPC6 inhibitor; parental HEK293 membrane potential dye fluorescence; membrane potential signal change, % at 10 µM; 920 compounds, 60% hits; AID 2780;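 active means membrane potential signal shifting up or down by more than 3 SD of buffer-only wells, on both duplicate plates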
HEK293 MPD ctr-2: parental HEK293 nonspecific activity of TRPC6 modulators; shares compounds with TRPC6 inhibitor; membrane potential dye fluorescence; membrane potential signal change, % at 10 µM; 2,400 compounds, 51% hits;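 active means membrane potential signal moves up or down beyond 5 SD from buffer-only wells, on both duplicate plates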
HEK293 MPD ctr 2-2: parental HEK293 nonspecific activity of TRPC6 modulators, second screen; shares compounds with TRPC6 inhibitor; membrane potential dye fluorescence; after compound, maximal acetylcholine stimulation; inhibition, % at 10 µM; 2,400 compounds, 14% hits; AID 488926;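 active means membrane potential signal drops by more than 5 SD from the mean control signal, in both duplicate plates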;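 further: plate controls were acetylcholine ECmax control wells for no effect and buffer only wells for full effect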
TRPC4/MOR mod: mouse TRPC4 off-target activity of TRPC6 modulators. shares compounds with TRPC6 inhibitor. HEK293 TRPC4/mu-opioid, membrane potential fluorescence. percent change from control (negative = decrease, positive = increase), % at 10 µM. 2,400 compounds, 69% hits. AID 488927;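 active means membrane potential signal moved up or down beyond 5 SD of buffer control wells, in both duplicate plates, actives on both sides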;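 further: plate controls were assay buffer wells for no effect and DAMGO maximal-effect wells for full effect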
TRPC4/MOR inh 2: second selectivity test of TRPC6 modulators against mouse TRPC4 | shares compounds with TRPC6 inhibitor | HEK293 TRPC4/mu-opioid, membrane potential dye fluorescence; stimulated with maximal-effect DAMGO | inhibition, % at 10 µM | 2,400 compounds, 55% hits | AID 488928;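 active means drop in membrane potential signal beyond 5 SD of the control wells in both duplicate plates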;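 further: TRPC4 counter screen for TRPC6 hits run under conditions tuned for TRPC6 not TRPC4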
TRPC6 block conf: confirmation of mouse TRPC6 inhibitors | 3,300 compounds, 43% hits | AID 488960 | HEK293-TRPC6, membrane potential dye, ACh-evoked depolarization | shares compounds with TRPC6 inhibitor | inhibition, % at 10 µM;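 active means fluorescence ratio falls more than 5 SD below the full-stimulation control mean, in both duplicate runs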;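 further: integrated fluorescence ratio of peak minus minimum over baseline after agonist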
TRPC6 act conf: mouse TRPC6 activator confirmation; activation, % at 10 µM; HEK293-TRPC6 membrane potential dye fluorescence, FDSS; 2,800 compounds, 11% hits; shares compounds with TRPC6 inhibitor;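 active means ratio signal rise beyond 5 SD above unstimulated control wells' mean, seen in both duplicate runs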;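 further: plate controls were buffer EC0 wells for no effect and acetylcholine ECmax response for full effect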
Starred values were filed as active, the others as inactive. Only some compounds are listed: those with a hit (about 2.3% of all), similar ones and a draw of the others.

CN1CCN(CCCn2cnc3c(=O)oc4ccccc4c32)CC1 was read as TRPC4 block inactive, TRPC4 potent inactive, TRPC6 inhibitor -5.1*, TRPC6 activator inactive, TRPC4 act inactive, HEK293 MPD ctr-2 -269%*, HEK293 MPD ctr 2-2 inactive, TRPC4/MOR mod -48%*, TRPC4/MOR inh 2 inactive, TRPC6 block conf inactive and TRPC6 act conf inactive.
CCC(C)NC(=O)CCn1c(=O)c2cccn2c2ccc(F)cc21 (configuration not stated) was read as TRPC4 block inactive, TRPC4 potent inactive, TRPC6 inhibitor inactive, TRPC6 activator inactive and TRPC4 act inactive.
For Cc1nn(CC(=O)c2cccc(Cl)c2)c(C)c1[N+](=O)[O-] the results were TRPC4 block inactive, TRPC4 potent inactive, TRPC6 inhibitor inactive, TRPC6 activator inactive and TRPC4 act inactive.
Screening COc1cccc(NC(=O)c2cc([N+](=O)[O-])ccc2N2CCN(C)CC2)c1 returned TRPC4 block inactive, TRPC4 potent inactive, TRPC6 inhibitor inactive, TRPC6 activator inactive and TRPC4 act inactive.
`COc1cccc(CN2CCC(n3nccc3NC(=O)CCOc3ccccc3)CC2)c1` gave TRPC4 block inactive, TRPC4 potent inactive, TRPC6 inhibitor inactive, TRPC6 activator inactive and TRPC4 act inactive.
CCc1ccc2[nH]c(=O)c(C(c3nnnn3Cc3ccc(OC)cc3)N3CCOCC3)cc2c1 (configuration not stated) was read as TRPC4 block inactive, TRPC4 potent inactive, TRPC6 inhibitor inactive, TRPC6 activator inactive and TRPC4 act inactive.
Cc1ccccc1-c1nc(-c2ccc(NC(=O)c3cccs3)cc2)no1 was read as TRPC4 block inactive, TRPC4 potent inactive, TRPC6 inhibitor -7.1*, TRPC6 activator inactive, TRPC4 act inactive, TRPC4 sel inh 2 inactive, TRPC4 spec inactive, HEK293 MPD ctr 2-1 inactive, HEK293 MPD ctr-1 inactive, TRPC6 block conf inactive and TRPC6 act conf inactive.
CCn1c2ccccc2c2cc(/C=N/NC(=O)c3ccc(O)cc3)ccc21 was read as TRPC4 block inactive, TRPC4 potent inactive, TRPC6 inhibitor inactive, TRPC6 activator inactive and TRPC4 act inactive.
Screening N=c1c(C(=O)NC2CCCC2)cc2c(=O)n3ccccc3nc2n1Cc1ccccc1 returned TRPC4 block inactive, TRPC4 potent inactive, TRPC6 inhibitor -5.2*, TRPC6 activator inactive, TRPC4 act inactive, HEK293 MPD ctr-2 -170%*, HEK293 MPD ctr 2-2 inactive, TRPC4/MOR mod -34%*, TRPC4/MOR inh 2 48%*, TRPC6 block conf inactive and TRPC6 act conf inactive.
Cc1cc(=O)n2c3ccccc3n(CC(O)CN3CCN(Cc4ccccc4)CC3)c2c1C#N (configuration not stated) was read as TRPC4 block inactive, TRPC4 potent inactive, TRPC6 inhibitor -9.5*, TRPC6 activator inactive, TRPC4 act inactive, HEK293 MPD ctr-2 -157%*, HEK293 MPD ctr 2-2 inactive, TRPC4/MOR mod -36%*, TRPC4/MOR inh 2 65%*, TRPC6 block conf inactive and TRPC6 act conf inactive.
O=C(c1ccccc1)c1ccc(N2CCN(C(=O)c3cccc(F)c3F)CC2)c(F)c1 was read as TRPC4 block inactive, TRPC4 potent inactive, TRPC6 inhibitor inactive, TRPC6 activator inactive and TRPC4 act inactive.
For CS(=O)(=O)N(CC(=O)N1CCc2ccccc2C1)Cc1ccccc1 the results were TRPC4 block inactive, TRPC4 potent inactive, TRPC6 inhibitor -6.5*, TRPC6 activator inactive, TRPC4 act inactive, HEK293 MPD ctr-2 inactive, HEK293 MPD ctr 2-2 inactive, TRPC4/MOR mod 12%*, TRPC4/MOR inh 2 inactive and TRPC6 block conf inactive.
`COc1cccc(OCc2cc(C(=O)N3CCN(C(C)=O)CC3)no2)c1` gave TRPC4 block inactive, TRPC4 potent inactive, TRPC6 inhibitor inactive, TRPC6 activator inactive and TRPC4 act inactive.
`CC[n+]1c(/C=C/Nc2ccccc2)oc2ccc(OC)cc21` gave TRPC4 block -7*, TRPC4 potent inactive, TRPC6 inhibitor -5.5*, TRPC6 activator inactive, TRPC4 act inactive, HEK293 MPD ctr-2 -74%*, HEK293 MPD ctr 2-2 inactive, TRPC4/MOR mod -24%*, TRPC4/MOR inh 2 inactive, TRPC6 block conf 46%* and TRPC6 act conf inactive.
O=Cc1ccc2ccc3cccnc3c2n1 was read as TRPC4 block inactive, TRPC4 potent inactive, TRPC6 inhibitor -9.8*, TRPC6 activator inactive, TRPC4 act inactive, HEK293 MPD ctr-2 -386%*, HEK293 MPD ctr 2-2 95%*, TRPC4/MOR mod -60%*, TRPC4/MOR inh 2 68%*, TRPC6 block conf 78%* and TRPC6 act conf inactive.
